In experiment [1] the test system is Staphylococcus aureus. As to the kind of experiment: Growth inhibition against Beta lactamase producing bacteria, Staphylococcus aureus (S-54K) was determined for the compound in the combination with Ampicillin. The class given is functional. The essentials:
(§1)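 Bacteria (β-lactamase producers) were grown in Mueller Hinton broth and diluted to 10⁷ cfu/mL. They were inoculated into the same medium containing ampicillin plus triazole and incubated at 37 °C for 20 h. The MIC was the lowest concentration leaving the medium free of turbidity.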

Experiment [2] has as its system Escherichia coli. As to the kind of experiment: Growth inhibition against Beta lactamase producing bacteria, Escherichia coli (TH-397) was determined for the compound in the combination with Ampicillin. It is filed as functional. A digest of the protocol:
as §1

For experiment [3], the system named is Serratia marcescens. In words: Growth inhibition against Beta lactamase producing bacteria, Serratia marcescens was determined for the compound in the combination with Ampicillin. It is filed as functional. The essentials: as §1
Experiment [4] concerns Escherichia coli. As to the kind of experiment: Minimum inhibitory concentration against 30 strains of Escherichia coli. It is filed as functional.
The subject of experiment [5] is Escherichia coli. In words: Growth inhibition against Beta lactamase producing bacteria, Escherichia coli (TH-13) was determined for the compound in the combination with Ampicillin. The class given is functional. The essentials:
as §1

For experiment [6], the system named is Staphylococcus aureus. In words: Growth inhibition against Beta lactamase producing bacteria, Staphylococcus aureus (ATCC90124) was determined for the compound in the combination with Ampicillin. It is filed as functional. A digest of the protocol:
as §1

Experiment [7] has as its system Proteus mirabilis. In words: Growth inhibition against Beta lactamase producing bacteria, Proteus mirabilis (121K) was determined for the compound in the combination with Ampicillin. It is filed as functional. The essentials: as §1
Experiment [8] has as its system Proteus vulgaris. As to the kind of experiment: Growth inhibition against Beta lactamase producing bacteria, Proteus vulgaris (IID OX-19)was determined for the compound in the combination with Ampicillin. The class given is functional. A digest of the protocol: as §1
Experiment [9] relates to Proteus mirabilis. As to the kind of experiment: Minimum inhibitory concentration of Ampicillin required for growth inhibition of Beta lactamase producing bacteria Proteus mirabilis (121K). The class given is functional. A digest of the protocol: (§2)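 Micro broth dilution MIC of ampicillin tested on its own. β-Lactamase-producing bacteria were grown in Mueller Hinton broth and inoculated at 10⁷ cfu/mL into medium containing ampicillin.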

Experiment [10] deals with Escherichia coli. As to the kind of experiment: Minimum inhibitory concentration of Ampicillin required for growth inhibition of Beta lactamase producing bacteria Clinically isolated Escherichia coli (TH-13). The class given is functional. A digest of the protocol:
(§3)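 The inoculum was 10⁷ cfu/mL, incubated at 37 °C for 20 h. The MIC was the lowest concentration that left the medium free of turbidity.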

Experiment [11] has as its system Escherichia coli. In words: Minimum inhibitory concentration of Ampicillin required for growth inhibition of Beta lactamase producing bacteria Clinically isolated Escherichia coli (TH-397). It is filed as functional. A digest of the protocol: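 Broth microdilution in Mueller Hinton broth. Ampicillin was tested with the triazole fixed at 10 µg/mL against a β-lactamase-producing clinical isolate, with an inoculum of 10⁷ cfu/mL. Plates were incubated at 37 °C for 20 h. The MIC was the lowest concentration that left the medium free of turbidity.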

The test system of experiment [12] is Serratia marcescens. In words: Minimum inhibitory concentration of Ampicillin required for growth inhibition of Beta lactamase producing bacteria Serratia marcescens. It is filed as functional. The essentials: as §2
In experiment [13] the test system is Proteus vulgaris. In words: Minimum inhibitory concentration of Ampicillin required for growth inhibition of Beta lactamase producing bacteria Proteus vulgaris (IID OX-19). The class given is functional. The essentials: as §2
Experiment [14] deals with Staphylococcus aureus. In words: Minimum inhibitory concentration of Ampicillin required for growth inhibition of Beta lactamase producing bacteria Staphylococcus aureus (S-54K). The class given is functional. The essentials:
as §3

In experiment [15] the test system is Staphylococcus aureus. In words: Minimum inhibitory concentration of Ampicillin required for growth inhibition of Beta lactamase producing bacteria Staphylococcus aureus (ATCC90124). The class given is functional. A digest of the protocol: as §3
Experiment [16] is described as follows: Inhibitory activity against cephalosporinase from Proteus morganii TH-64 using cephalothin (40 uM) as a substrate; […]. The arrangement: species or system Morganella morganii. A digest of the protocol:
(§4)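 Isolated β-lactamase (cephalosporinase) was inhibited in a microiodometric assay. Substrate concentration was 40 μM, and the 50% inhibitory concentration (M) was determined.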

Experiment [17] can be described thus: Inhibitory activity against cephalosporinase from Proteus vulgaris TH-147 using cephalexin (40 uM) as a substrate. The essentials:
as §4

Experiment [18] addresses Beta-lactamase OXA-1 (Escherichia coli, UniProt P13661). In words: Inhibitory activity against Beta-lactamase type OXA1 (penicillinase) from Escherichia coli OXA1 using ampicillin (40 uM) as a substrate. The essentials:
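Isolated β-lactamase tested by microiodometric assay, measuring substrate hydrolysis. Ampicillin substrate at 40 μM. Value reported as the 50% inhibitory concentration.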

Experiment [19] in a line: Inhibitory activity against cephalosporinase from Proteus morganii TH-64 using cephalothin (40 uM) as a substrate. The arrangement: species or system Morganella morganii. The essentials: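 Isolated β-lactamases were tested by the microiodometric assay, with each line's substrate at 40 μM.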

In brackets after ≈: the same amount, converted by molar mass.

Chain of Beta-lactamase OXA-1 (P13661 whole entry): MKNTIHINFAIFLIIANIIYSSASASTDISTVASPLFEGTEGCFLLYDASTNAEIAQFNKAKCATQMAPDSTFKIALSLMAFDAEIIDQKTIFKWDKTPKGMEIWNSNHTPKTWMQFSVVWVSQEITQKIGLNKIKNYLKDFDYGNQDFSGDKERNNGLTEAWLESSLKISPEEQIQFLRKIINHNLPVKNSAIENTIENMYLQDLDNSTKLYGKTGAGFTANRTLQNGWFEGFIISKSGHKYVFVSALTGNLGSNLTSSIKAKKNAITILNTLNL

A word on the MIC: it is the least concentration at which growth counts as inhibited. The MIC50 is the lowest concentration that inhibits either 50% of growth or 50% of the strains tested, depending on the study. Low values mean higher susceptibility, high ones lower susceptibility. `CC1(C)S[C@@H]2[C@H](NC(=O)[C@H](N)c3ccccc3)C(=O)N2[C@H]1C(=O)O.CC1(C)[C@H](C(=O)O)N2C(=O)C[C@H]2S1(=O)=O`: the MIC in [1] was 0.2 µg/mL; in experiment [2], 0.78 µg/mL; in experiment [3], 3.13 µg/mL; in [5], 6.25 µg/mL; in [6] it was 0.2 µg/mL; in [7], 6.25 µg/mL. Moreover, the MIC in [8] stood at 1.56 µg/mL. Further, the MIC50 in [4] stood at 12.5 µg/mL. The molecule further yielded an MIC70 in experiment [4] of 100 µg/mL.

In the case of `CC1(C)S[C@@H]2[C@H](NC(=O)C(N)c3ccccc3)C(=O)N2[C@H]1C(=O)O.COC(=O)c1cnnn1C[C@@]1(C)[C@H](C(=O)[O-])C2C(=O)CC2S1(=O)=O.[Na+]` (stereo not given in full), the minimum inhibitory concentration (MIC) in experiment [1] is 0.2 µg/mL; in experiment [2] it was 6.25 µg/mL; in [3] it was 25 µg/mL; in experiment [5], 6.25 µg/mL; in experiment [6], 0.2 µg/mL; in [7], 0.78 µg/mL. The MIC in experiment [8] turned out to be 0.39 µg/mL.

As to `CC1(C)[C@H](C(=O)O)N2C(=O)C[C@H]2S1(=O)=O.CCN1CCN(C(=O)N[C@@H](C(=O)N[C@@H]2C(=O)N3[C@@H]2SC(C)(C)[C@@H]3C(=O)O)c2ccccc2)C(=O)C1=O`, in experiment [4], the MIC50 stood at 12.5 µg/mL and the MIC70 amounted to 25 µg/mL.

On to `CC1(C)S[C@@H]2[C@H](NC(=O)C(N)c3ccccc3)C(=O)N2[C@H]1C(=O)O.C[C@]1(Cn2cc([Si](C)(C)C)nn2)[C@H](C(=O)[O-])C2C(=O)CC2S1(=O)=O.[Na+]` (stereo not given in full), for which the MIC in experiment [1] came out at 0.78 µg/mL; in [2], 50 µg/mL; in experiment [3], 100 µg/mL; in experiment [5] it was 100 µg/mL; in [6], 0.39 µg/mL; in experiment [7], 25 µg/mL. Further, the MIC in experiment [8] stood at 1.56 µg/mL.

In the case of `CC1(C)S[C@@H]2[C@H](/N=C/N3CCCCCC3)C(=O)N2[C@H]1C(=O)O.CC1(C)[C@H](C(=O)O)N2C(=O)C[C@H]2S1(=O)=O`, in experiment [4], the MIC50 came out at 0.1 µg/mL and the MIC70 was 0.39 µg/mL.

As for `CC1(C)S[C@@H]2[C@H](NC(=O)C(N)c3ccccc3)C(=O)N2[C@H]1C(=O)O.COC(=O)c1cn(C[C@@]2(C)[C@H](C(=O)[O-])C3C(=O)CC3S2(=O)=O)nn1.[Na+]` (stereo not given in full), the MIC in experiment [1] amounted to 0.2 µg/mL; in experiment [2], 3.13 µg/mL; in experiment [3] it was 12.5 µg/mL; in experiment [5] it was 3.13 µg/mL; in experiment [6], 0.2 µg/mL; in [7], 0.78 µg/mL. Also, the MIC in experiment [8] is 0.39 µg/mL.

As for `CC1(C)S[C@@H]2[C@H](/N=C/N3CCCCCC3)C(=O)N2[C@H]1C(=O)O` [AMDINOCILLIN], in experiment [4], the MIC50 is 3.13 µg/mL (≈ 9.62 µM) and the MIC70 stood at 12.5 µg/mL (≈ 38.4 µM).

Regarding `CC1(C)S[C@@H]2[C@H](NC(=O)[C@H](N)c3ccccc3)C(=O)N2[C@H]1C(=O)O` [AMPICILLIN], the MIC is more than 400 µg/mL in [9]; 200 µg/mL (≈ 572 µM) in [10]; 400 µg/mL (≈ 1140 µM) in experiment [11]; 400 µg/mL (≈ 1140 µM) in experiment [12]; 200 µg/mL (≈ 572 µM) in experiment [13]; 25 µg/mL (≈ 71.5 µM) in experiment [14]. For the same molecule, 25 µg/mL (≈ 71.5 µM) was the least that counted as inhibitory in experiment [15] (MIC). The same molecule gave an MIC50 in experiment [4] of 400 µg/mL (≈ 1140 µM). For the same molecule, in experiment [4], the MIC70 is more than 400 µg/mL.

In experiment [4], `CC1=C(C(=O)O)N2C(=O)[C@@H](NC(=O)[C@H](N)c3ccccc3)[C@H]2SC1` [CEPHALEXIN ANHYDROUS] displayed an MIC50 of 25 µg/mL (≈ 72 µM) and an MIC70 of 100 µg/mL (≈ 288 µM).

The term IC50 denotes the concentration that inhibits the measured activity by half. A lower IC50 goes with greater potency in that assay. As for `O=C(O)[C@H]1/C(=C/CO)O[C@@H]2CC(=O)N21` [CLAVULANIC ACID], the IC50 result is “Not Active” in [16], 0.16 µM in [17] and 3.2 µM in [18].

For `CCN1CCN(C(=O)N[C@@H](C(=O)N[C@@H]2C(=O)N3[C@@H]2SC(C)(C)[C@@H]3C(=O)O)c2ccccc2)C(=O)C1=O` [PIPERACILLIN], in experiment [4], the MIC50 turned out to be 50 µg/mL (≈ 96.6 µM) and the MIC70 came to 200 µg/mL (≈ 386 µM).

Take `CC1(C)[C@H](C(=O)O)N2C(=O)C[C@H]2S1(=O)=O` [SULBACTAM]: the IC50 in experiment [17] was 0.8 µM; in [19], 1 µM; in experiment [18] it was 22 µM.

The values are drawn from ChEMBL document CHEMBL1123814, “Synthesis and beta-lactamase inhibitory properties of 2 beta-[(1,2,3-triazol-1-yl)methyl]-2 alpha-methylpenam-3 alpha-carboxylic acid 1,1-dioxide and related triazolyl derivatives” (J Med Chem, 1987).
